Experimental data reported in ChEMBL document CHEMBL4715732, “4-Phenylureido/thioureido-substituted 2,2-dimethylchroman analogs of cromakalim bearing a bulky 'carbamate' moiety at the 6-position as potent inhibitors of glucose-sensitive insulin secretion” (Eur J Med Chem, 2016).
Activity calls are given as the source filed them. No cut-off for these calls is given here.

Experiments:
Rattus norvegicus [1] = species on record: Rattus norvegicus; test: Ratio of EC50 for vasorelaxant activity in aortic rings isolated from Wistar rat assessed as reduction in KCl-induced contractions measured after 60 mins in presence of 80 mM KCl by force-displacement transducer to IC50 for inhibition of 16.7 mM glucose-induced insulin secretion in Wistar rat pancreatic islets incubated for 90 mins in presence of glucose by radioimmunological assay; type: functional
Rattus norvegicus [2] = species on record: Rattus norvegicus; test: Activation of ATP-sensitive potassium channel in perifused Wistar rat pancreatic islets assessed as increase in [45]Ca efflux at 10 uM measured up to 90 mins in presence of 16.7 mM glucose and absence of extracellular Ca2+ by scintillation counting method; conditions: filed as opener, time min <=90
Summary of the method: (§1)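 Rat islets were prelabeled with 45Ca and perifused throughout with 16.7 mM glucose. Basal medium either contained extracellular Ca2+ or was Ca2+-free and enriched with 0.5 mM EGTA. Agent was added at 10 μM, and 45Ca outflow and insulin release were followed. Values are mean ± SEM of 5-6 individual experiments.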

Rattus norvegicus [3] = species on record: Rattus norvegicus; test: Activation of ATP-sensitive potassium channel in perifused Wistar rat pancreatic islets assessed as increase in 86Rb outflow at 10 uM measured up to 90 mins by scintillation counting method; conditions: filed as opener, time min <=90
Pancreatic islet [4] = test: Decrease in cytosolic Ca2+ concentration during sustained phase in Wistar rat pancreatic islets at 10 uM measured up to 30 mins in presence of 2.8 to 20 mM extracellular glucose concentration by Fura-2 dye based fluorescence assay; type: functional, tissue-based; conditions: time min <=30
Summary of the method: (§2)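 Single rat pancreatic islet cells were loaded with fura-2 and cytosolic Ca2+ was read as the 340:380 nm fluorescence ratio. Glucose was raised from 2.8 to 20 mM, in medium with or without external calcium. Agent (10 μM) was added afterwards, during the sustained phase.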

Rattus norvegicus [5] = species on record: Rattus norvegicus; test: Activation of ATP-sensitive potassium channel in perifused Wistar rat pancreatic islets assessed as increase in 45Ca efflux at 10 uM measured up to 90 mins in presence of 2.8 mM glucose and absence of extracellular Ca2+ by scintillation counting method; conditions: filed as opener, time min <=90
Summary of the method: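 Perifused rat islets carrying 45Ca were exposed to 2.8 mM glucose in medium with or without extracellular Ca2+. Agent was added at 10 μM and 45Ca outflow was monitored.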

[6] = (§3) Inhibition of glucose-induced insulin secretion in Wistar rat pancreatic islets incubated for 90 mins in presence of 16.7 mM glucose by radioimmunological assay; type: functional, tissue-based; conditions: Pancreatic islet, 1.5 h
Summary of the method: (§4)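 Rat pancreatic islets were incubated with 16.7 mM glucose, with test concentrations added to the medium (0.1, 0.5, 1 and 10 μM). Insulin release is given as a percentage of the control (no drug, 16.7 mM glucose), as mean ± SEM with n = number of samples. IC50 is the concentration giving a 50% reduction of the secretory response to glucose.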

Pancreatic islet [7] = test: as §3; type: functional, tissue-based; summary of the method: as §4
Pancreatic islet [8] = test: Increase in intracellular Ca2+ concentration under deprived extracellular calcium and physiological condition in Wistar rat pancreatic islets at 10 uM measured up to 30 mins in presence of 20 mM extracellular glucose concentration by Fura-2 dye based fluorescence assay; type: functional, tissue-based; conditions: time min <=30; summary of the method: as §2
Rattus norvegicus [9] = species on record: Rattus norvegicus; test: Activation of ATP-sensitive potassium channel in perifused Wistar rat pancreatic islets assessed as increase in 86Rb outflow at 10 uM measured up to 90 mins in basal media containing 5.6 mM glucose and glibenclamide by scintillation counting method; conditions: time min <=90
Summary of the method: (§5)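 Rat islets were perifused throughout in basal medium with 5.6 mM glucose and extracellular Ca2+, with or without the KATP blocker glibenclamide (10 μM). Test agent was added at 10 μM and 86Rb outflow was followed. Values are mean ± SEM of 6 individual experiments.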

Rattus norvegicus [10] = species on record: Rattus norvegicus; test: Activation of ATP-sensitive potassium channel in perifused Wistar rat pancreatic islets assessed as inhibition of insulin secretion at 10 uM measured up to 90 mins in presence of 16.7 mM glucose by scintillation counting method; conditions: filed as opener, time min <=90; summary of the method: as §1
Aorta [11] = test: Myorelaxant activity in aortic rings isolated from Wistar rat assessed as reduction in 80 mM KCl-induced contractions; type: functional, tissue-based
Summary of the method: (§6)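 Endothelium-free rat aorta rings were contracted with 30 mM or 80 mM K+, with 1 or 10 μM glibenclamide present for some 30 mM series. Agent was applied cumulatively. EC50 is the concentration giving 50% relaxation of the KCl-induced contraction, reported as mean ± SEM (n).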

Rattus norvegicus [12] = species on record: Rattus norvegicus; test: Activation of ATP-sensitive potassium channel in perifused Wistar rat pancreatic islets assessed as increase in extracellular K+ concentration at 10 uM measured up to 90 mins in presence of 2.8 mM glucose and extracellular Ca2+ by scintillation counting method; conditions: filed as opener, time min <=90
Summary of the method: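 Rat islets were perifused in 2.8 mM glucose with extracellular Ca2+. Extracellular K+ was raised from 5 to 50 mM, and 45Ca outflow was measured with or without agent (10 μM) present continuously. Values are mean ± SEM of 10 individual experiments.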

Rattus norvegicus [13] = species on record: Rattus norvegicus; test: Activation of ATP-sensitive potassium channel in perifused Wistar rat pancreatic islets assessed as inhibition of 45Ca outflow at 10 uM measured up to 90 mins in presence of 16.7 mM glucose and extracellular Ca2+ by scintillation counting method; conditions: filed as opener, time min <=90; summary of the method: as §1
[14] = Residual glucose-induced insulin secretion in Wistar rat pancreatic islets at 10 uM incubated for 90 mins in presence of 16.7 mM glucose by radioimmunological assay relative to control; conditions: Pancreatic islet, 1.5 h
Aorta [15] = test: Myorelaxant activity in aortic rings isolated from Wistar rat assessed as reduction in KCl-induced contractions measured after 60 mins in presence of 80 mM KCl by force-displacement transducer; type: functional, tissue-based; summary of the method: as §6
Rattus norvegicus [16] = species on record: Rattus norvegicus; test: Activation of ATP-sensitive potassium channel in perifused Wistar rat pancreatic islets assessed as increase in extracellular K+ concentration at 10 uM measured up to 90 mins in presence of 2.8 mM glucose and absence of extracellular Ca2+ by scintillation counting method; conditions: filed as opener, time min <=90
Rattus norvegicus [17] = species on record: Rattus norvegicus; test: Activation of ATP-sensitive potassium channel in perifused Wistar rat pancreatic islets assessed as increase in 86Rb outflow at 10 uM measured up to 90 mins by scintillation counting method; conditions: filed as opener, time min <=90; remark: listed apart in the source
[18] = Residual glucose-induced insulin secretion in Wistar rat pancreatic islets at 0.1 uM incubated for 90 mins in presence of 16.7 mM glucose by radioimmunological assay relative to control; conditions: Pancreatic islet, 1.5 h
[19] = Residual glucose-induced insulin secretion in Wistar rat pancreatic islets at 1 uM incubated for 90 mins in presence of 16.7 mM glucose by radioimmunological assay relative to control; conditions: Pancreatic islet, 1.5 h
Aorta [20] = test: Myorelaxant activity in aortic rings isolated from Wistar rat assessed as reduction in 30 mM KCl-induced contractions in presence of 1 uM KATP channel blocker glibenclamide; type: functional, tissue-based; summary of the method: as §6
Pancreatic islet [21] = test: Increase in intracellular Ca2+ concentration under deprived extracellular calcium and physiological condition in Wistar rat pancreatic islets at 10 uM measured up to 30 mins in presence of 2.8 mM extracellular glucose concentration by Fura-2 dye based fluorescence assay; type: functional, tissue-based; conditions: time min <=30
Summary of the method: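 Fura-2-loaded single rat islet cells were kept at 2.8 mM glucose in medium with or without extracellular calcium. Agent was added at 10 μM and fluorescence intensity was monitored.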

Aorta [22] = test: Myorelaxant activity in aortic rings isolated from Wistar rat assessed as reduction in 30 mM KCl-induced contractions in presence of 10 uM KATP channel blocker glibenclamide; type: functional, tissue-based; summary of the method: as §6
[23] = Residual 16.7 mM glucose-induced insulin secretion in Wistar rat pancreatic islets at 0.5 uM incubated for 90 mins in presence of glucose by radioimmunological assay relative to control; conditions: Pancreatic islet, 1.5 h
Rattus norvegicus [24] = species on record: Rattus norvegicus; test: Activation of ATP-sensitive potassium channel in perifused Wistar rat pancreatic islets assessed as increase in 86Rb outflow at 10 uM measured up to 90 mins by scintillation counting method; conditions: filed as opener, time min <=90; summary of the method: as §5

For `CC(C)(C)OC(=O)Nc1ccc2c(c1)C(NC(=O)Nc1cccc(C#N)c1)CC(C)(C)O2` (racemic), the Ratio (Rattus norvegicus [1]) was 44, the Activity (Rattus norvegicus [2]) was “Active” and the Activity (Rattus norvegicus [3]) was “Active”. For the same compound, the Activity (Pancreatic islet [4]) was “Active”, the Activity (Rattus norvegicus [5]) was “Active” and the IC50 [6] was 240 nM. The inhibition (Pancreatic islet [7]) was “Dose-dependent effect”, the Activity (Pancreatic islet [8]) was “Active” and the Activity (Rattus norvegicus [9]) was “inactive”. The Activity (Rattus norvegicus [10]) was “Active”, the EC50 (Aorta [11]) was 12.2 µM and the Activity (Rattus norvegicus [12]) was “Active”. For the same compound, the Activity (Rattus norvegicus [13]) was “Active”, the residual insulin secretion at 10 µM [14] was 7.4% and the Activity (Aorta [15]) was “Dose-dependent effect”. For the same compound, the EC50 (Aorta [15]; 1 h, in the assay text read “30 mM KCl” for “80 mM KCl”) was 10.5 µM, the Activity (Rattus norvegicus [16]) was “Active” and the Activity (Rattus norvegicus [17]) was “Active”. The residual insulin secretion at 0.1 µM [18] was 82%, the residual insulin secretion at 1 µM [19] was 15.6% and the EC50 (Aorta [20]) was 11.6 µM. For the same compound, the Activity (Pancreatic islet [21]) was “Active”, the EC50 (Aorta [22]) was 9.4 µM and the residual insulin secretion at 0.5 µM [23] was 28.6%. The Activity (Rattus norvegicus [24]) was “Active”.
